Data taken from ChEMBL document CHEMBL4699493, “Development of Bis-cyclic Imidazolidine-4-one Derivatives as Potent Antibacterial Agents” (J Med Chem, 2020).
In brackets after ≈: the same amount, converted by molar mass. Activity calls are given as the source filed them. The calls are words filed in the database; no cut-off is given here.

Columns and labels:
[1] = system: Staphylococcus aureus; test: Antibacterial activity against methicillin-resistant Staphylococcus aureus ATCC 33591; format: functional
How it was run: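 Broth microdilution in TSB. Strains were grown 16 h, subcultured 6 h to log phase, then diluted to 10^6 CFU/mL by OD600. Compound came from a 5 mg/mL DMSO stock diluted in TSB and serially diluted, top final concentration 25 μg/mL. MIC was the lowest concentration giving complete growth inhibition. Done ≥3 times in duplicate.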

[2] = system: Escherichia coli; test: Antibiofilm activity against Escherichia coli ATCC 25922 assessed as reduction in biofilm formation at 3 ug/ml measured after 2 days by crystal violet staining based assay; format: functional; details: ATCC 25922, 48 h, time 2 day
How it was run: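 Mid-log E. coli (overnight culture, then 6 h subculture at 37 °C) set up with compound in TSB as in the MIC assay and incubated 2 days. Wells washed with DI water, stained with 0.1% crystal violet for 15 min, washed, dried, and dye solubilized in 30% acetic acid for 15 min. OD595 normalized to untreated control. Ciprofloxacin as comparator. Triplicate, mean ± STDEV.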

[3] = system: Klebsiella pneumoniae; test: Antibacterial activity against Klebsiella pneumoniae ATCC 13383; format: functional
How it was run: (§1)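 Broth microdilution in TSB. Stocks at 5 mg/mL in DMSO diluted with TSB to 100 μg/mL, then serially diluted; highest test concentration 25 μg/mL. Bacteria grown 16 h, subcultured 6 h to log phase, adjusted to 10^6 CFU/mL by OD600. MIC = lowest concentration giving complete growth inhibition. At least three repeats, each in duplicate.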

[4] = Hemolytic activity against mouse RBC measured after 1 hr by microplate reader analysis; format: ADME, cell-based, Erythrocyte; details: mouse red blood cells (erythrocytes)
How it was run: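 Mouse red blood cells collected by centrifugation (500–700g, 10 min), washed three times in PBS, and diluted 20-fold in PBS. Mixed with 2-fold serial dilutions of compound (starting at 1 mg/mL in PBS) and incubated 1 h at 37 °C. After centrifugation, supernatant absorbance read at 540 nm. % hemolysis calculated relative to PBS (0%) and 2% Triton (100%). At least three repeats in duplicate.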

[5] = system: Cell membrane; test: Induction of cell membrane disruption in methicillin-resistant Staphylococcus aureus ATCC 33591 at 2 times MIC after 2 hrs by transmission electron microscopic analysis; format: subcellular
How it was run: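 Bacteria at 10^6 CFU/mL were treated at 2× MIC for 2 h at 37 °C, pelleted, washed three times in PBS and resuspended in deionized water. Samples were dropped on grids, blotted, dried under vacuum at 50 °C for 30 s, then imaged by TEM. Untreated control.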

[6] = system: Cell membrane; test: Induction of cell membrane disruption in Escherichia coli ATCC 25922 at 2 times MIC after 2 hrs by transmission electron microscopic analysis; format: subcellular
How it was run: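 Bacteria at 10^6 CFU/mL treated with compound at 2 × MIC for 2 h at 37 °C; untreated controls included. Cells pelleted, washed three times in PBS, resuspended in deionized water, dropped onto grids, blotted, vacuum-dried at 50 °C for 30 s, and imaged by TEM.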

[7] = system: Staphylococcus epidermidis; test: Antibacterial activity against methicillin-resistant Staphylococcus epidermidis RP62A in presence of divalent Ca2+; format: functional
How it was run: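 MIC set up as in the standard TSB broth microdilution (log-phase inoculum at 10^6 CFU/mL, complete growth inhibition end point). The medium was TSB prepared in DI water with CaCl2 added to 2 mM.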

[8] = system: Cell membrane; test: Induction of cell membrane depolarization in Escherichia coli ATCC 25922 assessed as increase in fluorescence intensity measured after 30 mins by DiSC3 staining based fluorescence spectroscopic technique; format: subcellular
How it was run: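 Mid-log E. coli washed in 5 mM HEPES/5 mM glucose and resuspended in HEPES/glucose/100 mM KCl to OD600 about 0.05. DiSC3(5) added (8 μL of a 10 μM solution per 200 μL). Fluorescence (ex 622 nm, em 670 nm) read at room temperature for 30 min, then compound added at 0.5, 1, 2 and 4 × MIC and monitoring continued. Controls: untreated and 1% Triton X-100. Three repeats in duplicate.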

[9] = Selectivity ratio of HC50 for hemolytic activity against mouse RBC to MIC for methicillin-resistant Staphylococcus aureus; format: toxicity; details: mouse red blood cells (erythrocytes)
How it was run: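 Mouse RBCs were washed three times in PBS and diluted in 20 volumes of PBS. They were mixed with compound 2-fold serially diluted from 1 mg/mL in PBS, incubated 1 h at 37 °C, then centrifuged; supernatant read at A540. % hemolysis was calculated against PBS (0%) and 2% Triton (100%). Done ≥3 times in duplicate. HC50 was divided by the MRSA MIC.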

[10] = system: Staphylococcus epidermidis; test: Antibacterial activity against methicillin-resistant Staphylococcus epidermidis RP62A in presence of monovalent Na+ and K+; format: functional
How it was run: (§2)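 MIC set up as in the standard broth microdilution (log-phase inoculum at 10^6 CFU/mL, complete growth inhibition end point). The medium was TSB dissolved in 1× PBS (7.5 g per 250 mL) and autoclaved, supplying Na+ and K+.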

[11] = Selectivity ratio of IC50 for cytotoxicity against human HeLa cells to MIC for methicillin-resistant Staphylococcus aureus; format: toxicity, cell-based
How it was run: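 HeLa cells were seeded at 5×10^3/well and allowed to attach for 24 h (37 °C, 5% CO2). They were then exposed 24 h to a range of compound concentrations in growth medium. Viability was read by CCK-8 (1 h, absorbance 490 nm). Triplicate wells, three repeats. IC50 was divided by the MRSA MIC.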

[12] = system: Staphylococcus aureus; test: Antibacterial activity against methicillin-resistant Staphylococcus aureus ATCC 33591 in presence of monovalent Na+ and K+; format: functional; how it was run: as §2
[13] = system: Cell membrane; test: Induction of cell membrane disruption in Escherichia coli ATCC 25922 assessed as propidium iodide-positive cells at 2 times MIC after 2 hrs by fluorescence microscopic analysis; format: subcellular
How it was run: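 Bacteria from a 10^6 CFU/mL suspension diluted 100-fold and treated with compound at 2 × MIC for 2 h. Cells pelleted (4000g, 15 min, 4 °C), washed three times in PBS, and stained 15 min with PI (5 μg/mL) and DAPI (10 μg/mL). Imaged by oil-immersion fluorescence microscopy; untreated controls included. Three repeats in duplicate.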

[14] = system: Staphylococcus aureus; test: Bactericidal activity against methicillin-resistant Staphylococcus aureus ATCC 33591 at 24 to 48 microg/ml measured upto 60 mins by time kill assay; format: functional, organism-based; details: dose microg/ml 24-48, time min <=60
How it was run: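 Mid-log MRSA (overnight culture in TSB at 37 °C with shaking, then 6 h subculture) at 10^6 CFU/mL was exposed to 6, 12, 24 or 48 μg/mL at 37 °C for 10, 30, 60 and 120 min. Samples were diluted 10^2-fold, plated on TSB agar, incubated 20 h at 37 °C, and colonies counted. Untreated control; three repeats.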

[15] = system: Escherichia coli; test: Antibacterial activity against Escherichia coli ATCC 25922; format: functional; how it was run: as §1
[16] = system: Staphylococcus aureus; test: Antibacterial activity against methicillin-resistant Staphylococcus aureus ATCC 33591 measured for 13 passages; format: functional, organism-based
How it was run: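 Serial-passage resistance test. A first MIC was run by TSB broth microdilution. Bacteria from the well after the last clear well were resuspended to about 10^6 CFU/mL for the next MIC. This was repeated for 13 passages.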

## CCCCCCCCCC(=O)N[C@@H](CCCCN)CN1CC(=O)N(c2ccc(N3CN(C[C@H](CCCCN)NC(=O)CCCCCCCCC)CC3=O)cc2)C1
[1]
  MIC: 2 µg/mL (≈ 2.55 µM)
[2]
  inhibition at 3 µg/mL: > 50%
[3]
  MIC: 5 µg/mL (≈ 6.38 µM)
[4]
  HC50 at 1 h: > 250 µg/mL
[5]
  Activity: Active
[6]
  Activity: Active
[7]
  MIC: 2 µg/mL
[8]
  Activity: Dose-dependent effect
[9]
  selectivity ratio: > 125
[10]
  MIC: 7 µg/mL
[11]
  selectivity ratio: > 38
[12]
  MIC: 4 µg/mL
[13]
  Activity: Active
[14]
  Activity: Active
[15]
  MIC: 5 µg/mL (≈ 6.38 µM)
[16]
  Activity: Active
